Values after ≈ are worked out from the molar mass of the structure shown.
System: Bacillus subtilis
Test: Antibacterial activity against Bacillus subtilis NCIM 2063 after 18 hrs by disc diffusion method
Assay type: functional
Conditions: not given
Method in brief: (§1)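 Modified Kirby-Bauer disc diffusion. Plates inoculated with spore suspension (about 6 × 10⁴ spores mL^-1). Sterile 6 mm paper discs carried test samples at 10 mg mL^-1; ciprofloxacin disc as reference, DMF disc as negative control. Plates held 18 h at 37 °C. Inhibition zone diameters (mm) averaged over triplicate sets.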
In the case of `C[C@H](NC(=O)[C@@H]1CCCN1C(=O)c1cc(-c2nc3ccc([N+](=O)[O-])cc3[nH]2)ccc1O)C(=O)O`, the “inhibition zone (IZ)” value is reported as 13 mm.

System: Trichophyton benhamiae
Test: Antifungal activity against Trichophyton mentagrophytes MUCC 665 after 48 hrs by tube dilution method
Assay type: functional, Arthroderma benhamiae
Conditions: not given
Method in brief: (§2)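 Tube dilution MIC as for bacteria (seven concentrations, 200–3.1 […]), with DMSO in place of DMF. Tubes inoculated with fungal culture and incubated 48 h at 37 °C. MIC read from presence or absence of growth.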
With `C[C@H](NC(=O)[C@@H]1CCCN1C(=O)c1cc(-c2nc3ccc([N+](=O)[O-])cc3[nH]2)ccc1O)C(=O)O` the MIC was 6 µg/mL (≈ 12.8 µM).

System: Candida albicans
Test: Antifungal activity against Candida albicans MUCC 29 after 48 hrs by tube dilution method
Assay type: functional
Conditions: not given
Method in brief: as §2
In the case of `C[C@H](NC(=O)[C@@H]1CCCN1C(=O)c1cc(-c2nc3ccc([N+](=O)[O-])cc3[nH]2)ccc1O)C(=O)O`, the MIC is reported as 6 µg/mL (≈ 12.8 µM).

System: not listed separately
Test: Growth inhibition of DLA cells at 125 ug/mL after 3 hrs
Assay type: functional
Conditions: Mus musculus
Method in brief: (§3)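 DLA and EAC cells passaged intraperitoneally in albino mice, harvested after 15–20 days and adjusted to 1 × 10⁶ cells/mL. Dilutions in Dulbecco's medium (500–31.25, some down to 3.91 µg/mL; 5-FU reference) mixed 1:1 with cells and held 3 h at 37 °C. Trypan blue exclusion gave % growth inhibition; CTC50 by graphical extrapolation.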
Compound `C[C@H](NC(=O)[C@@H]1CCCN1C(=O)c1cc(-c2nc3ccc([N+](=O)[O-])cc3[nH]2)ccc1O)C(=O)O` has an inhibition at 125 µg/mL of 21%.

System: not listed separately
Test: Growth inhibition of EAC cells after 3 hrs
Assay type: functional
Conditions: Mus musculus, Ehrlich
Method in brief: as §3
Compound `C[C@H](NC(=O)[C@@H]1CCCN1C(=O)c1cc(-c2nc3ccc([N+](=O)[O-])cc3[nH]2)ccc1O)C(=O)O` has a CC50 of over 1070 µM.

System: not listed separately
Test: Growth inhibition of EAC cells at 62.5 ug/mL after 3 hrs
Assay type: functional
Conditions: Mus musculus, Ehrlich
Method in brief: as §3
`C[C@H](NC(=O)[C@@H]1CCCN1C(=O)c1cc(-c2nc3ccc([N+](=O)[O-])cc3[nH]2)ccc1O)C(=O)O` gave an inhibition at 62.5 µg/mL of 7.14%.

System: Microsporum audouinii
Test: Antifungal activity against Microsporum audouinii MUCC 545 after 48 hrs by tube dilution method
Assay type: functional
Conditions: not given
Method in brief: as §2
For `C[C@H](NC(=O)[C@@H]1CCCN1C(=O)c1cc(-c2nc3ccc([N+](=O)[O-])cc3[nH]2)ccc1O)C(=O)O`, the MIC was 6 µg/mL (≈ 12.8 µM).

System: Pontoscolex corethrurus
Test: Anthelmintic activity against Pontoscolex corethrurus ICARBC 408 assessed as mean paralyzing time
Assay type: functional
Conditions: not given
Method in brief: (§4)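 Earthworms exposed to test suspensions at 2 mg mL^-1 (0.2% w/v), made by triturating compound with Tween 80 (0.5%) and distilled water, then mechanically stirred 30 min. Mebendazole suspension prepared alike as reference. Paralysis and death times recorded; death confirmed by no movement in 50 °C water. Means from triplicate sets.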
With `C[C@H](NC(=O)[C@@H]1CCCN1C(=O)c1cc(-c2nc3ccc([N+](=O)[O-])cc3[nH]2)ccc1O)C(=O)O` the Time was 31.9 min.

System: not listed separately
Test: Growth inhibition of EAC cells at 500 ug/mL after 3 hrs
Assay type: functional
Conditions: Mus musculus, Ehrlich
Method in brief: as §3
For `C[C@H](NC(=O)[C@@H]1CCCN1C(=O)c1cc(-c2nc3ccc([N+](=O)[O-])cc3[nH]2)ccc1O)C(=O)O`, the inhibition at 500 µg/mL was 25%.

System: not listed separately
Test: Anthelmintic activity against Megascoplex konkanensis ICARBC 211 assessed as mean paralyzing time
Assay type: functional
Conditions: not given
Method in brief: as §4
In the case of `C[C@H](NC(=O)[C@@H]1CCCN1C(=O)c1cc(-c2nc3ccc([N+](=O)[O-])cc3[nH]2)ccc1O)C(=O)O`, the TIME is reported as 0.436 h.

System: Pseudomonas aeruginosa
Test: Antibacterial activity against Pseudomonas aeruginosa NCIM 2034 after 18 hrs by disc diffusion method
Assay type: functional
Conditions: not given
Method in brief: as §1
With `C[C@H](NC(=O)[C@@H]1CCCN1C(=O)c1cc(-c2nc3ccc([N+](=O)[O-])cc3[nH]2)ccc1O)C(=O)O` the “inhibition zone (IZ)” value was 28 mm.

System: Eudrilus
Test: Anthelmintic activity against Eudrilus sp. assessed as mean paralyzing time
Assay type: functional
Conditions: not given
Method in brief: as §4
Compound `C[C@H](NC(=O)[C@@H]1CCCN1C(=O)c1cc(-c2nc3ccc([N+](=O)[O-])cc3[nH]2)ccc1O)C(=O)O` has a Time of 27.12 min.

System: Candida albicans
Test: Antifungal activity against Candida albicans MUCC 29 after 48 hrs by disc diffusion method
Assay type: functional
Conditions: not given
Method in brief: (§5)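 Agar well diffusion on plates inoculated with spore suspension in normal saline from cultures on Sabouraud's broth. Wells punched and loaded with test samples or griseofulvin at 10 mg mL^-1, with DMSO as negative control. Incubated 48 h at 37 °C.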
In the case of `C[C@H](NC(=O)[C@@H]1CCCN1C(=O)c1cc(-c2nc3ccc([N+](=O)[O-])cc3[nH]2)ccc1O)C(=O)O`, the “inhibition zone (IZ)” value is reported as 22 mm.

System: not listed separately
Test: Growth inhibition of EAC cells at 250 ug/mL after 3 hrs
Assay type: functional
Conditions: Mus musculus, Ehrlich
Method in brief: as §3
`C[C@H](NC(=O)[C@@H]1CCCN1C(=O)c1cc(-c2nc3ccc([N+](=O)[O-])cc3[nH]2)ccc1O)C(=O)O` showed an inhibition at 250 µg/mL of 17.9%.

System: not listed separately
Test: Growth inhibition of DLA cells at 62.5 ug/mL after 3 hrs
Assay type: functional
Conditions: Mus musculus
Method in brief: as §3
In the case of `C[C@H](NC(=O)[C@@H]1CCCN1C(=O)c1cc(-c2nc3ccc([N+](=O)[O-])cc3[nH]2)ccc1O)C(=O)O`, the inhibition at 62.5 µg/mL is reported as 18.4%.

System: Trichophyton benhamiae
Test: Antifungal activity against Trichophyton mentagrophytes MUCC 665 after 48 hrs by disc diffusion method
Assay type: functional, Arthroderma benhamiae
Conditions: not given
Method in brief: as §5
In the case of `C[C@H](NC(=O)[C@@H]1CCCN1C(=O)c1cc(-c2nc3ccc([N+](=O)[O-])cc3[nH]2)ccc1O)C(=O)O`, the “inhibition zone (IZ)” value is reported as 17 mm.

System: Staphylococcus aureus
Test: Antibacterial activity against Staphylococcus aureus NCIM 2079 after 18 hrs by tube dilution method
Assay type: functional
Conditions: NCIM 2079, 18 h
Method in brief: (§6)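 Tube dilution MIC. Stock diluted in sterile broth to seven concentrations from 200 to 3.1 […]. Each tube inoculated with one loopful of test bacterium and incubated 18 h at 37 °C. MIC read from presence or absence of growth.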
`C[C@H](NC(=O)[C@@H]1CCCN1C(=O)c1cc(-c2nc3ccc([N+](=O)[O-])cc3[nH]2)ccc1O)C(=O)O` gave an MIC of 25 µg/mL (≈ 53.5 µM).

System: Escherichia coli
Test: Antibacterial activity against Escherichia coli NCIM 2065 after 18 hrs by disc diffusion method
Assay type: functional
Conditions: not given
Method in brief: as §1
With `C[C@H](NC(=O)[C@@H]1CCCN1C(=O)c1cc(-c2nc3ccc([N+](=O)[O-])cc3[nH]2)ccc1O)C(=O)O` the “inhibition zone (IZ)” value was 18 mm.

System: Escherichia coli
Test: Antibacterial activity against Escherichia coli NCIM 2065 after 18 hrs by tube dilution method
Assay type: functional
Conditions: NCIM 2065, 18 h
In the case of `C[C@H](NC(=O)[C@@H]1CCCN1C(=O)c1cc(-c2nc3ccc([N+](=O)[O-])cc3[nH]2)ccc1O)C(=O)O`, the MIC is reported as 12.5 µg/mL (≈ 26.7 µM).

System: Staphylococcus aureus
Test: Antibacterial activity against Staphylococcus aureus NCIM 2079 after 18 hrs by disc diffusion method
Assay type: functional
Conditions: not given
Method in brief: as §1
For `C[C@H](NC(=O)[C@@H]1CCCN1C(=O)c1cc(-c2nc3ccc([N+](=O)[O-])cc3[nH]2)ccc1O)C(=O)O`, the “inhibition zone (IZ)” value was 9 mm.

System: Pontoscolex corethrurus
Test: Anthelmintic activity against Pontoscolex corethrurus ICARBC 408 assessed as mean death time
Assay type: functional
Conditions: not given
Method in brief: (§7)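 Earthworms exposed to test suspensions at 2 mg mL−1, prepared by triturating compound with Tween 80 (0.5%) and distilled water, stirring 30 min, then diluting to 0.2% w/v. Mebendazole suspension was made the same way. Death was confirmed by moving worms into 50 °C warm water and looking for movement. Mean death time (min) taken from triplicate sets.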
Work on `C[C@H](NC(=O)[C@@H]1CCCN1C(=O)c1cc(-c2nc3ccc([N+](=O)[O-])cc3[nH]2)ccc1O)C(=O)O` yielded a Time of 43.55 min.

System: not listed separately
Test: Growth inhibition of DLA cells at 250 ug/mL after 3 hrs
Assay type: functional
Conditions: Mus musculus
Method in brief: as §3
`C[C@H](NC(=O)[C@@H]1CCCN1C(=O)c1cc(-c2nc3ccc([N+](=O)[O-])cc3[nH]2)ccc1O)C(=O)O` showed an inhibition at 250 µg/mL of 26.3%.

System: not listed separately
Test: Growth inhibition of DLA cells after 3 hrs
Assay type: functional
Conditions: Mus musculus
Method in brief: as §3
`C[C@H](NC(=O)[C@@H]1CCCN1C(=O)c1cc(-c2nc3ccc([N+](=O)[O-])cc3[nH]2)ccc1O)C(=O)O` showed a CC50 of over 1070 µM.

System: Eudrilus
Test: Anthelmintic activity against Eudrilus sp. assessed as mean death time
Assay type: functional
Conditions: not given
Method in brief: as §7
`C[C@H](NC(=O)[C@@H]1CCCN1C(=O)c1cc(-c2nc3ccc([N+](=O)[O-])cc3[nH]2)ccc1O)C(=O)O` gave a Time of 35.69 min.

System: Pseudomonas aeruginosa
Test: Antibacterial activity against Pseudomonas aeruginosa NCIM 2034 after 18 hrs by tube dilution method
Assay type: functional
Conditions: NCIM 2034, 18 h
Method in brief: as §6
Work on `C[C@H](NC(=O)[C@@H]1CCCN1C(=O)c1cc(-c2nc3ccc([N+](=O)[O-])cc3[nH]2)ccc1O)C(=O)O` yielded an MIC of 6 µg/mL (≈ 12.8 µM).

System: not listed separately
Test: Anthelmintic activity against Megascoplex konkanensis ICARBC 211 assessed as mean death time
Assay type: functional
Conditions: not given
Method in brief: as §4
With `C[C@H](NC(=O)[C@@H]1CCCN1C(=O)c1cc(-c2nc3ccc([N+](=O)[O-])cc3[nH]2)ccc1O)C(=O)O` the TIME was 0.585 h.

System: not listed separately
Test: Growth inhibition of DLA cells at 500 ug/mL after 3 hrs
Assay type: functional
Conditions: Mus musculus
Method in brief: as §3
For `C[C@H](NC(=O)[C@@H]1CCCN1C(=O)c1cc(-c2nc3ccc([N+](=O)[O-])cc3[nH]2)ccc1O)C(=O)O`, the inhibition at 500 µg/mL was 34.2%.

System: Microsporum audouinii
Test: Antifungal activity against Microsporum audouinii MUCC 545 after 48 hrs by disc diffusion method
Assay type: functional
Conditions: not given
Method in brief: as §5
With `C[C@H](NC(=O)[C@@H]1CCCN1C(=O)c1cc(-c2nc3ccc([N+](=O)[O-])cc3[nH]2)ccc1O)C(=O)O` the “inhibition zone (IZ)” value was 12 mm.

System: not listed separately
Test: Growth inhibition of DLA cells at 31.25 ug/mL after 3 hrs
Assay type: functional
Conditions: Mus musculus
Method in brief: as §3
`C[C@H](NC(=O)[C@@H]1CCCN1C(=O)c1cc(-c2nc3ccc([N+](=O)[O-])cc3[nH]2)ccc1O)C(=O)O` showed an inhibition at 31.25 µg/mL of 7.89%.

System: Aspergillus niger
Test: Antifungal activity against Aspergillus niger MUCC 177 after 48 hrs by disc diffusion method
Assay type: functional
Conditions: not given
Method in brief: as §5
For `C[C@H](NC(=O)[C@@H]1CCCN1C(=O)c1cc(-c2nc3ccc([N+](=O)[O-])cc3[nH]2)ccc1O)C(=O)O`, the “inhibition zone (IZ)” value was 16 mm.

System: not listed separately
Test: Growth inhibition of EAC cells at 125 ug/mL after 3 hrs
Assay type: functional
Conditions: Mus musculus, Ehrlich
Method in brief: as §3
`C[C@H](NC(=O)[C@@H]1CCCN1C(=O)c1cc(-c2nc3ccc([N+](=O)[O-])cc3[nH]2)ccc1O)C(=O)O` showed an inhibition at 125 µg/mL of 14.3%.

System: not listed separately
Test: Growth inhibition of EAC cells at 31.25 ug/mL after 3 hrs
Assay type: functional
Conditions: Mus musculus, Ehrlich
Method in brief: as §3
Work on `C[C@H](NC(=O)[C@@H]1CCCN1C(=O)c1cc(-c2nc3ccc([N+](=O)[O-])cc3[nH]2)ccc1O)C(=O)O` yielded an inhibition at 31.25 µg/mL of 7.14%.

System: Bacillus subtilis
Test: Antibacterial activity against Bacillus subtilis NCIM 2063 after 18 hrs by tube dilution method
Assay type: functional
Conditions: NCIM 2063, 18 h
Method in brief: as §6
Work on `C[C@H](NC(=O)[C@@H]1CCCN1C(=O)c1cc(-c2nc3ccc([N+](=O)[O-])cc3[nH]2)ccc1O)C(=O)O` yielded an MIC of 12.5 µg/mL (≈ 26.7 µM).

— ChEMBL document CHEMBL1146375, “Synthetic studies on novel benzimidazolopeptides with antimicrobial, cytotoxic and anthelmintic potential” (2007)
